Measurements: ChEMBL document CHEMBL1158122, “Anti-inflammatory, anti-tumor-promoting, and cytotoxic activities of constituents of marigold (Calendula officinalis) flowers” (J Nat Prod, 2006)

What was measured:
UACC-62 = assay: Cytotoxicity against human UACC-62 cells after 48 hrs by SRB assay; type: functional; conditions: UACC-62, 48 h
Procedure, shortened: (§1)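 Tested in the NCI panel of 60 human tumour cell lines covering lung, colon, melanoma, renal, ovarian, breast and leukaemia. At least five concentrations were run in 10-fold dilutions starting from 10^-4 M. Exposure was continuous for 48 h. Growth or viability was estimated by sulforhodamine B protein staining, and GI50 values were reported.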

EKVX = assay: Cytotoxicity against human EKVX cells after 48 hrs by SRB assay; type: functional
T47D = assay: Cytotoxicity against human T47D cells after 48 hrs by SRB assay; type: functional; procedure, shortened: as §1
Malme-3M = assay: Cytotoxicity against human MALME-3M cells after 48 hrs by SRB assay; type: functional
K562 = assay: Cytotoxicity against human K-562 cells after 48 hrs by SRB assay; type: functional; conditions: K562, 48 h
RPMI-8226 = assay: Cytotoxicity against human RPMI8226 cells after 48 hrs by SRB assay; type: functional; conditions: RPMI-8226, 48 h
SW-620 = assay: Cytotoxicity against human SW620 cells after 48 hrs by SRB assay; type: functional; conditions: SW-620, 48 h
NCI-H23 = assay: Cytotoxicity against human NCI-H23 cells after 48 hrs by SRB assay; type: functional; conditions: NCI-H23, 48 h
[1] = Cytotoxicity against human Raji cells assessed as cell viability at 100 molar ratio; type: cell-based; conditions: read-out: Activity
Procedure, shortened: (§2)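 Raji cells were treated with 32 pmol TPA to induce EBV early antigen activation. The test agent was added at 10, 100, 500 or 1000 mol ratio relative to TPA, and Raji cell viability was measured alongside EA activation.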

NCI/ADR-RES = assay: Cytotoxicity against human NCI/ADR-RES cells after 48 hrs by SRB assay; type: functional
SF-268 = assay: Cytotoxicity against human SF-268 cells after 48 hrs by SRB assay; type: functional; conditions: SF-268, 48 h
[2] = Cytotoxicity against human Hs 578T cells after 48 hrs by SRB assay; type: functional
CCRF-CEM = assay: Cytotoxicity against human CCRF-CEM cells after 48 hrs by SRB assay; type: functional
IGROV-1 = assay: Cytotoxicity against human IGROV1 cells after 48 hrs by SRB assay; type: functional; conditions: IGROV-1, 48 h
Raji [3] = assay: Inhibition of TPA-induced EBV-early antigen activation in human Raji cells at 1000 molar ratio relative to TPA; type: cell-based; design: scale not given: the % may be the effect or the level left; conditions: human gammaherpesvirus 4
NCI-H226 = assay: Cytotoxicity against human NCI-H226 cells after 48 hrs by SRB assay; type: functional; conditions: NCI-H226, 48 h
Raji [4] = assay: Inhibition of TPA-induced EBV-early antigen activation in human Raji cells at 10 molar ratio relative to TPA; type: cell-based; design: scale not given: the % may be the effect or the level left; conditions: human gammaherpesvirus 4
MCF7 = assay: Cytotoxicity against human MCF7 cells after 48 hrs by SRB assay; type: functional; conditions: MCF7, 48 h
A549 = assay: Cytotoxicity against human A549 cells after 48 hrs by SRB assay; type: functional; conditions: A549, 48 h
MDA-MB-435 = assay: Cytotoxicity against human MDA-MB-435 cells after 48 hrs by SRB assay; type: functional; conditions: MDA-MB-435, 48 h
PC-3 = assay: Cytotoxicity against human PC-3 cells after 48 hrs by SRB assay; type: functional; conditions: PC-3, 48 h
HT-29 = assay: Cytotoxicity against human HT-29 cells after 48 hrs by SRB assay; type: functional; conditions: HT-29, 48 h
SK-MEL-2 = assay: Cytotoxicity against human SK-MEL-2 cells after 48 hrs by SRB assay; type: functional; conditions: SK-MEL-2, 48 h
HCT-15 = assay: Cytotoxicity against human HCT-15 cells after 48 hrs by SRB assay; type: functional; conditions: HCT-15, 48 h
NCI-H322M = assay: Cytotoxicity against human NCI-H322M cells after 48 hrs by SRB assay; type: functional
OVCAR-3 = assay: Cytotoxicity against human OVCAR-3 cells after 48 hrs by SRB assay; type: functional; conditions: OVCAR-3, 48 h
OVCAR-8 = assay: Cytotoxicity against human OVCAR8 cells after 48 hrs by SRB assay; type: functional; conditions: OVCAR-8, 48 h
COLO 205 = assay: Cytotoxicity against human COLO205 cells after 48 hrs by SRB assay; type: functional; conditions: COLO 205, 48 h
UO-31 = assay: Cytotoxicity against human UO-31 cells after 48 hrs by SRB assay; type: functional; conditions: UO-31, 48 h; procedure, shortened: as §1
UACC-257 = assay: Cytotoxicity against human UACC-257 cells after 48 hrs by SRB assay; type: functional; conditions: UACC-257, 48 h; procedure, shortened: as §1
NCI-H460 = assay: Cytotoxicity against human NCI-H460 cells after 48 hrs by SRB assay; type: functional; conditions: NCI-H460, 48 h
U-251 = assay: Cytotoxicity against human U251 cells after 48 hrs by SRB assay; type: functional; conditions: U-251, 48 h; procedure, shortened: as §1
SK-MEL-5 = assay: Cytotoxicity against human SK-MEL-5 cells after 48 hrs by SRB assay; type: functional; conditions: SK-MEL-5, 48 h
RXF 393 = assay: Cytotoxicity against human […] cells after 48 hrs by SRB assay; type: functional; conditions: RXF 393, 48 h
CAKI-1 = assay: Cytotoxicity against human Caki-1 cells after 48 hrs by SRB assay; type: functional; conditions: CAKI-1, 48 h
[5] = Cytotoxicity against human Raji cells assessed as cell viability at 1000 molar ratio; type: cell-based; conditions: read-out: Activity; procedure, shortened: as §2
BT-549 = assay: Cytotoxicity against human BT-549 cells after 48 hrs by SRB assay; type: functional; conditions: BT-549, 48 h
[6] = Inhibition of TPA-induced EBV-early antigen activation in human Raji cells relative to TPA; type: cell-based, human gammaherpesvirus 4
SN12C = assay: Cytotoxicity against human SN12C cells after 48 hrs by SRB assay; type: functional
SNB-19 = assay: Cytotoxicity against human SNB-19 cells after 48 hrs by SRB assay; type: functional; conditions: SNB-19, 48 h
HOP-92 = assay: Cytotoxicity against human HOP-92 cells after 48 hrs by SRB assay; type: functional; conditions: HOP-92, 48 h
KM12 = assay: Cytotoxicity against human KM12 cells after 48 hrs by SRB assay; type: functional; conditions: KM12, 48 h
786-0 = assay: Cytotoxicity against human 786-0 cells after 48 hrs by SRB assay; type: functional; conditions: 786-0, 48 h
MOLT-4 = assay: Cytotoxicity against human MOLT-4 cells after 48 hrs by SRB assay; type: functional; conditions: MOLT-4, 48 h
OVCAR-5 = assay: Cytotoxicity against human OVCAR5 cells after 48 hrs by SRB assay; type: functional; conditions: OVCAR-5, 48 h
TK-10 = assay: Cytotoxicity against human TK-10 cells after 48 hrs by SRB assay; type: functional; conditions: TK-10, 48 h; procedure, shortened: as §1
[7] = Cytotoxicity against human HCT 116 cells after 48 hrs by SRB assay; type: functional; conditions: HCT-116, 48 h
SF-295 = assay: Cytotoxicity against human SF-295 cells after 48 hrs by SRB assay; type: functional; conditions: SF-295, 48 h
HOP-62 = assay: Cytotoxicity against human HOP-62 cells after 48 hrs by SRB assay; type: functional; conditions: HOP-62, 48 h
[8] = Cytotoxicity against human Raji cells assessed as cell viability at 500 molar ratio; type: cell-based; conditions: read-out: Activity; procedure, shortened: as §2
Mus musculus = assay: Antiinflammatory activity against TPA-induced ear edema in mouse; type: functional
Procedure, shortened: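 Specific-pathogen-free female ICR mice were housed five per cage at 24 ± 2 °C. Inflammation was induced on the ear with TPA at 1 µg/ear, and the test agent was applied per ear. Ear edema inhibition was expressed as ID50 in mg per ear.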

Raji [9] = assay: Inhibition of TPA-induced EBV-early antigen activation in human Raji cells at 500 molar ratio relative to TPA; type: cell-based; design: scale not given: the % may be the effect or the level left; conditions: human gammaherpesvirus 4
MDA-MB-231 = assay: Cytotoxicity against human MDA-MB-231 cells after 48 hrs by SRB assay; type: functional; conditions: MDA-MB-231, 48 h
Raji [10] = assay: Inhibition of TPA-induced EBV-early antigen activation in human Raji cells at 100 molar ratio relative to TPA; type: cell-based; design: scale not given: the % may be the effect or the level left; conditions: human gammaherpesvirus 4
[11] = Cytotoxicity against human Raji cells assessed as cell viability at 10 molar ratio; type: cell-based; conditions: read-out: Activity; procedure, shortened: as §2
NCI-H522 = assay: Cytotoxicity against human NCI-H522 cells after 48 hrs by SRB assay; type: functional; conditions: NCI-H522, 48 h

CC1(C)CC[C@]2(C(=O)O)CC[C@]3(C)C(=CC[C@@H]4[C@@]5(C)CC[C@H](O[C@@H]6O[C@H](C(=O)O)[C@@H](O)[C@H](O[C@@H]7O[C@H](CO)[C@H](O)[C@H](O)[C@H]7O)[C@H]6O[C@@H]6O[C@H](CO)[C@@H](O)[C@H](O)[C@H]6O)C(C)(C)[C@@H]5CC[C@]43C)[C@@H]2C1 [CALENDULAGYCOSIDE B]
GI50 (UACC-62): 23 µM
GI50 (EKVX): > 100 µM
GI50 (T47D): > 100 µM
GI50 (Malme-3M): 79.9 µM
GI50 (K562): 81.1 µM
GI50 (RPMI-8226): 50.9 µM
GI50 (SW-620): > 100 µM
GI50 (NCI-H23): 20.2 µM
viability at 100 molar ratio [1]: > 80%
GI50 (NCI/ADR-RES): > 100 µM
GI50 (SF-268): > 100 µM
GI50 [2]: 97.4 µM
GI50 (CCRF-CEM): > 100 µM
GI50 (IGROV-1): > 100 µM
Activity (Raji [3]): 5.1%
GI50 (NCI-H226): > 100 µM
Activity (Raji [4]): 100%
GI50 (MCF7): 53.5 µM
GI50 (A549): > 100 µM
GI50 (MDA-MB-435): > 100 µM
GI50 (PC-3): 20.6 µM
GI50 (HT-29): 40.9 µM
GI50 (SK-MEL-2): > 100 µM
GI50 (HCT-15): 94.6 µM
GI50 (NCI-H322M): 26 µM
GI50 (OVCAR-3): > 100 µM
GI50 (OVCAR-8): > 100 µM
GI50 (COLO 205): > 100 µM
GI50 (UO-31): 63.5 µM
GI50 (UACC-257): > 100 µM
GI50 (NCI-H460): > 100 µM
GI50 (U-251): 32.3 µM
GI50 (SK-MEL-5): > 100 µM
GI50 (RXF 393): > 100 µM
GI50 (CAKI-1): > 100 µM
viability at 1000 molar ratio [5]: 70%
GI50 (BT-549): > 100 µM
IC50 [6]: 470 molar ratio
GI50 (SN12C): 84 µM
GI50 (SNB-19): > 100 µM
GI50 (HOP-92): > 100 µM
GI50 (KM12): > 100 µM
GI50 (786-0): > 100 µM
GI50 (MOLT-4): 86.3 µM
GI50 (OVCAR-5): > 100 µM
GI50 (TK-10): > 100 µM
GI50 [7]: > 100 µM
GI50 (SF-295): 31 µM
GI50 (HOP-62): > 100 µM
viability at 500 molar ratio [8]: > 80%
ID50 (Mus musculus): 0.05 mg
Activity (Raji [9]): 40.3%
GI50 (MDA-MB-231): 45 µM
Activity (Raji [10]): 69.2%
viability at 10 molar ratio [11]: > 80%
GI50 (NCI-H522): 38.4 µM
